Experimental data of several laboratories.
Each line is one published result; the experiments were not run side by side.
Target: cGMP-dependent protein kinase 1 (PRKG1, Homo sapiens, UniProt Q13976)
Sequence (Q13976 1-671, as in one of the studies): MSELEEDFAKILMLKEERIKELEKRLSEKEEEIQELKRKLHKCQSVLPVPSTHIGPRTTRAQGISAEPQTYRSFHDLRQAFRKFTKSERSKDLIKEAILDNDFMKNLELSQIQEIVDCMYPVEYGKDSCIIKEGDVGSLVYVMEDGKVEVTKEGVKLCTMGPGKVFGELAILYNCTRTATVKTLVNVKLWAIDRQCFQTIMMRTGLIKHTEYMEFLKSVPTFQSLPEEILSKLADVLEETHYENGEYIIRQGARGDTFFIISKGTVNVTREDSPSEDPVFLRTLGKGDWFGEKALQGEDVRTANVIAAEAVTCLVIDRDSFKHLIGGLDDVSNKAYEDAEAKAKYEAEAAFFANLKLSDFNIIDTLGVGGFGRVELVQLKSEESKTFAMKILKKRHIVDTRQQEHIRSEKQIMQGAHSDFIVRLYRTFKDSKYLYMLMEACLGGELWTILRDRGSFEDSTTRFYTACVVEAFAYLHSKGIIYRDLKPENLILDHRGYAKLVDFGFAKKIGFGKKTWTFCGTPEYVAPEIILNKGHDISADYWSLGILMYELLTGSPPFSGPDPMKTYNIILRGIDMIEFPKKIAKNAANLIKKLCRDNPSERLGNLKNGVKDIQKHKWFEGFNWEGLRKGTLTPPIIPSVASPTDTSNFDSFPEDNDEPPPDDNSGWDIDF

C=CC(=O)N1CCC(C(=O)NCC(=O)N2CCN(c3nc(-c4cnc(N)nc4C(F)F)nc(N4CCOCC4)n3)CC2)CC1
remaining binding (binding; competition with immobilised ligand; 1 µM): 87%

FC(F)(F)Oc1cccc(-c2cnc3ccc(-c4ccncc4)nn23)c1
remaining binding (cell-free assay; competition with immobilised ligand; 5 µM): 98%

CC1=C(C#N)[C@@H](c2ccc3[nH]nc(C)c3c2)C(C#N)=C(c2ccc(Cl)cc2)N1
remaining binding (cell-free assay; competition with immobilised ligand; 1 µM): 86.9%

CN(CCCC(F)(F)F)c1nccc(-c2cnn3ncccc23)n1
remaining binding (binding; 1 µM): 100%

O=C(NCCCN1CCOCC1)c1ccc(Nc2nccc(-c3cc4ccccc4s3)n2)cc1
remaining binding (binding; competition with immobilised ligand; 1 µM): 99%

CNC(=O)[C@@H]1CC[C@@H](n2c(-c3ccc4cnccc4c3)nc3ccc(C(=O)NCc4cccc(C(N)=O)c4)cc32)C1
remaining binding (binding; competition with immobilised ligand; 1 µM): 98%

Cc1c[nH]c2nccc(Oc3c(F)cc(Nc4cc(Cl)nc(N)n4)cc3F)c12
remaining binding (cell-free assay; competition with immobilised ligand; 0.1 µM): 49%

O=C(NCC1CCOCC1)c1n[nH]cc1NC(=O)c1c(F)cccc1F
remaining binding (binding; competition with immobilised ligand; 1 µM): 100%

c1cncc(-c2cccc(Nc3nccc(NC4CCCCC4)n3)c2)c1
remaining binding (binding; competition with immobilised ligand; 10 µM): 100%

C[C@@]1(Cc2ccc(C#N)cc2)C(=O)N(c2cc(Cl)cc(Cl)c2)c2ncc(C(=O)NC3(c4nc(C5CCC5)no4)CC3)n21
remaining binding (cell-free assay; competition with immobilised ligand; 1 µM): 100%

O=C(c1ccc(Nc2ncc(Cl)c(-c3cc4ccccc4s3)n2)cc1)N1CCC(N2CCCC2)CC1
remaining binding (binding; competition with immobilised ligand; 1 µM): 100%

C[C@H]1CCN(c2nccc(-c3cnn4ncccc34)n2)C1
remaining binding (binding; 1 µM): 98%

FC(F)(F)c1ccc2c(c1)nc(-c1cccnc1)n2C1CC1
remaining binding (cell-free assay; competition with immobilised ligand; 1 µM): 87%

CN(C)c1nccc(-c2cnn3ncccc23)n1
remaining binding (binding; 1 µM): 100%

O=C(N[C@H]1CCCCC/C=C\C2C[C@@]2(C(=O)O)NC(=O)[C@@H]2C[C@@H](Oc3ccncc3)CN2C1=O)OC1CCCC1 (stereo partly drawn)
remaining binding (binding; competition with immobilised ligand; 1 µM): 100%

COc1ccnn2ncc(-c3ccnc(N(C)C)n3)c12
remaining binding (binding; 1 µM): 100%

CN([C@@H]1CCc2c(CC(=O)O)c3cc(S(C)(=O)=O)ccc3n2C1)S(=O)(=O)c1ccc(F)cc1
remaining binding (cell-free assay; competition with immobilised ligand; 1 µM): 95%

CN(C)c1nccc(-c2cnc3ncccn23)n1
remaining binding (binding; 1 µM): 81%

COc1ncc2cc3ccccc3nc2c1C#N
remaining binding (cell-free assay; competition with immobilised ligand; 5 µM): 100%

N[C@@H]1CCN(c2nccc(-c3cnn4ncccc34)n2)C1
remaining binding (binding; 1 µM): 100%

O=C(c1ccc(Nc2nccc(-c3cc4ccccc4s3)n2)cc1)N1CCC(N2CCCC2)CC1
remaining binding (binding; competition with immobilised ligand; 1 µM): 100%
